# Dyrk1A ADPGlo: rat Dyrk1A kinase inhibitors, primary screen, biochemical, single point, plate reader; Dual specificity tyrosine-phosphorylation-regulated kinase 1A (Rattus norvegicus), Q63470; ADP-Glo luminescence, NFATc1 peptide; inhibition, % at 12.5 µM; hit rate 0.43% among 310,000; in the data active means inhibition above about 50%;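 further: plate controls were vehicle with enzyme for no effect and no enzyme for full effect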
# GSK3beta inhib: human GSK3beta kinase inhibitors, primary screen, biochemical, cell-free homogeneous, HTS; Glycogen synthase kinase-3 beta (Homo sapiens), P49841; GST-GSK3beta kinase, ADP-Glo luminescence, 60 min; active compounds read low; activity score (negative = inhibition), % at 10 µM; hit rate 0.038% among 300,000; AID 2097, 2009;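 active means more than half of replicate wells score below -50%, meaning over 50% inhibition versus plate controls; inconclusive means some replicates but at most half score below -50%; inactive means no replicate scores below -50%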;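 further: 0% = median DMSO wells and -100% = median GW8510 positive control wells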
#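 Test system – GST-tagged human GSK3beta kinase, cell-free · Incubation – 60 min enzyme reaction, room temperature · Signal – ADP-Glo luminescence · Also added – peptide substrate and ATP at 25 µM · Controls – DMSO neutral wells and GW8510 at 20 µM as positive · Buffer or medium – Tris/MgCl2 kinase buffer · Measure – Luminescence-derived activity versus plate DMSO and GW8510 wells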
# AI-2 QS modul: Vibrio harveyi AI-2 quorum sensing modulators, primary screen, JMH597 strain, luminescence/OD600 ratio; activity change, % at 7.5 µM; hit rate 0.4% among 300,000; Vibrio harveyi JMH597 AI-2 luminescence/OD600 ratio, 9 h; active compounds read low; strain lacks LuxN and CqsS sensors; 0 = neutral-control median; in the data active means activity change below about -75%, passing the limit was not always enough; inconclusive means no clear call, values can overlap the other calls;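 further: luminescence divided by OD600 gain over 9 h not by final OD600 alone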
# STK33 inh: inhibitors of purified STK33 kinase, primary screen, biochemical, ADP-Glo luminescence, homogeneous, cell-free. Serine/threonine-protein kinase 33 (Homo sapiens), Q9BYT3. MBP phosphorylation. inhibition, % at 10 µM. hit rate 0.073% among 320,000;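 active means inhibition at or above 25%, using the most active replicate where run in duplicate; inactive means inhibition below 25%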
# Target sequence (Q9BYT3 whole entry, looked up): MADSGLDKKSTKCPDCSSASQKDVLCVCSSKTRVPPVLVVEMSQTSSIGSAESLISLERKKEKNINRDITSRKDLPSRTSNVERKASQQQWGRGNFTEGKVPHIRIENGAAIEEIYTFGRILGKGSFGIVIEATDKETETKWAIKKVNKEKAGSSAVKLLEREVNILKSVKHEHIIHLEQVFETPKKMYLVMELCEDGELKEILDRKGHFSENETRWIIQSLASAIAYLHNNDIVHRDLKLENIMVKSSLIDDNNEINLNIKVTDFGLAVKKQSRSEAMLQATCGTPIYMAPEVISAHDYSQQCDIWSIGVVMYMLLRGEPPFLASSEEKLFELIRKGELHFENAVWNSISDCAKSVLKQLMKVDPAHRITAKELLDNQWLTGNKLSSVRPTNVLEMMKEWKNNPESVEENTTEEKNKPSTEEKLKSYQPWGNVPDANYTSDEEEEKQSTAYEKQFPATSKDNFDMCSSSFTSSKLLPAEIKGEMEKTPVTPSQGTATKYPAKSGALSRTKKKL
# GSK3A inh: blockers of GSK3A enzyme activity – biochemical, luminescence, cell-free homogeneous, HTS, primary screen; hit rate 0.1% among 320,000; AID 2650, 2010; inhibition, % at 10 µM; GSK-3 alpha kinase, ADP-Glo luminescence, 60 min;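 active means more than half of replicates show inhibition above 20%; inconclusive means some but at most half of replicates above 20% inhibition; inactive means no replicate shows inhibition above 20%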;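 further: GST-tagged GSK-3 alpha with peptide substrate and 25 µM ATP; 0% = DMSO neutral wells and 100% = GW8510 positive control wells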
# Rce1 inh: yeast Rce1p protease inhibitors, primary screen, biochemical, fluorescence, cell-free homogeneous; yeast membranes, quenched prenylated peptide cleavage fluorescence; calls only; hit rate 0.27% among 290,000;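 active means fall in fluorescence gain of 50% or more versus controls, with final raw signal at or below 3038400; inconclusive means same 50% fall but final raw signal above 3038400; inactive means fall in fluorescence gain under 50%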;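 further: plate controls were neutral control wells for no effect and wells lacking membranes for full effect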
# JMH597 growth: Vibrio harveyi growth inhibition, confirmation, counter-screen for AI-2 quorum sensing project, JMH597 strain, OD600 absorbance; shares compounds with AI-2 QS modul; 9 h; lacks LuxN and CqsS sensors; growth inhibition, % at 7.5 µM; hit rate 1% among 750; AID 2726, 2010;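 active means every replicate shows growth inhibition above 50%; inconclusive means at least half, but not all, replicates pass that cutoff; inactive means fewer than half of replicates pass it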
# BB721 const-QS lum: luminescence inhibition in constitutive-on V. harveyi, confirmation, counter-screen for LuxS inhibitor project, strain BB721, luminescence readout; inhibition, % at 7.5 µM; shares compounds with AI-2 QS modul; hit rate 95% among 750; Vibrio harveyi BB721 luminescence, 9 h;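 active means inhibition above about 80% in every replicate, not just on average, limit read from the data; inconclusive means at least half of replicates past the limit, but not all; inactive means fewer than half of replicates past the limit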
# BB721 growth: growth inhibition of V. harveyi BB721, confirmation, cytotoxicity control for AI-2 quorum sensing inhibitors, strain BB721, absorbance OD600; shares compounds with AI-2 QS modul; Vibrio harveyi BB721 growth, 9 h; growth inhibition, % at 7.5 µM; hit rate 3% among 750;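 active means every replicate shows growth inhibition above 50%; inconclusive means at least half but not all replicates above 50% inhibition; inactive means under half of replicates above 50% inhibition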
# JMH597 AI-2 mod: Vibrio harveyi AI-2 signaling luminescence modulation – JMH597 strain, confirmation. shares compounds with AI-2 QS modul. Vibrio harveyi JMH597 AI-2 quorum sensing luminescence, 9 h; luxN and CqsS knockout, AI-2 only. inhibition, % at 7.5 µM. hit rate 97% among 750. AID 2736, 2010;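 active means every replicate shows more than 75% inhibition of signal versus neutral control wells; inconclusive means half to three quarters of replicates exceed 75% inhibition; inactive means fewer than half of replicates exceed 75% inhibition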
# * hit, by the source's call; i = inactive; ? = inconclusive; nt = no result shown. An excerpt weighted towards active compounds, which were near 0.99% of everything screened.
SMILES,Dyrk1A ADPGlo,GSK3beta inhib,AI-2 QS modul,STK33 inh,GSK3A inh,Rce1 inh,JMH597 growth,BB721 const-QS lum,BB721 growth,JMH597 AI-2 mod
COc1ccccc1NC(=O)C(C)Sc1nc(-c2ccccc2)cn1N (stereo not drawn),4,nt,nt,-2,-4,nt,nt,nt,nt,nt
O=[N+]([O-])c1ccc(NC2CCCC2)cc1,3,-23,-83*,-1,-1,i,28,93*,20,94*
COc1ccc(CNC(=O)c2cc(-c3ccccc3O)n[nH]2)cc1,-3,2,-58,nt,-2,nt,nt,nt,nt,nt
Cc1cccc(NC(=O)CO/N=C/c2ccc3c(c2)OCO3)c1,-2,4,-89*,0,-2,i,12,96*,22,97*
CSc1nc2nc(C)c(CCC(=O)OCC(=O)Nc3ccc(F)cc3)c(C)n2n1,-7,nt,nt,nt,nt,nt,nt,nt,nt,nt
CCCOC(=O)c1ccc(NS(=O)(=O)c2cccs2)cc1,-2,4,-86*,-1,-2,i,16,89*,-22,99*
Cc1ccc(CCC(=O)Nc2ccc([N+](=O)[O-])cc2)o1,-5,-1,-91*,0,0,i,9,97*,-14,98*
Nc1nonc1-n1nnc(C(=O)N/N=C/c2cc(Cl)ccc2O)c1CN1CCCCCC1,-5,-1,21,1,-2,i,nt,nt,nt,nt
O=C(CSc1ccccc1)OCC(=O)N1CCN(C(=O)c2ccco2)CC1,nt,nt,nt,0,0,nt,nt,nt,nt,nt
O=C(CSc1nnc(-c2ccc(S(=O)(=O)N3CCCC3)cc2)o1)NCc1ccco1,-1,3,-83*,-1,-4,i,23,84*,19,90*
O=c1c(Cl)c(Cl)cnn1Cc1nnc(-c2ccc(Cl)cc2)o1,3,-1,-91*,nt,nt,i,-23,98*,22,99*
O=C(NCc1ccccc1)c1cc2ccccc2o1,9,-23,-86*,2,3,i,-11,94*,-4,95*
CCOc1ccccc1NC(=O)NNC(=O)COc1cccc(C)c1C,2,1,30,-1,0,i,nt,nt,nt,nt
NC(=O)CC(NC(=O)c1ccc(Br)cc1)c1ccc(N2CCN(c3ccccn3)CC2)c([N+](=O)[O-])c1 (stereo not drawn),3,-7,18,-1,-3,i,nt,nt,nt,nt
CCc1nnc(NC(=O)CSc2nnc(COc3cccc(C)c3)o2)s1,-3,-2,-90*,0,4,i,13,96*,-13,98*
O=C(Cn1c(=O)oc2cc(S(=O)(=O)N3CCCC3)ccc21)NCc1ccccn1,1,0,-97*,0,0,i,6,99*,-52,99*
Nc1nc2c(ncn2COCCO)c(=O)[nH]1,4,2,14,-2,-5,i,nt,nt,nt,nt
CN(C)S(=O)(=O)c1cccc(NC(=O)CSc2ncnc3ccccc23)c1,-2,-2,-46,1,-1,i,nt,nt,nt,nt
Clc1cccc(CSc2nc3ccncc3[nH]2)c1,5,-1,-89*,1,0,i,-38,96*,-33,96*
O=C(COc1ncnc2ccccc12)Nc1ccc(Cl)c([N+](=O)[O-])c1,5,1,-97*,0,1,i,-21,100*,-10,100*
CCN(CC(=O)Nc1ccccc1C(F)(F)F)C(=O)c1ccc(-n2nc(C)c(CCC(=O)OC)c2C)cc1,2,nt,nt,nt,nt,nt,nt,nt,nt,nt
CCOc1ccccc1Nc1nnc(SCC(=O)N(C)C2CCS(=O)(=O)C2)s1 (stereo not drawn),-1,nt,nt,0,2,nt,nt,nt,nt,nt
O=C(/C=C/c1ccc(F)cc1)NCCC1=CCCCC1,6,1,-89*,-1,0,i,?,97*,25,98*
CCOC(=O)C1=C(C)NC2=C(C(=O)CCC2)C1c1cccs1 (stereo not drawn),3,0,20,2,-3,i,nt,nt,nt,nt
O=C(c1cc(-c2ccc(Cl)cc2)on1)N1CCCCCC1,-12,2,15,0,-2,i,nt,nt,nt,nt
SMILES,Dyrk1A ADPGlo,GSK3beta inhib,AI-2 QS modul,STK33 inh,GSK3A inh,Rce1 inh,JMH597 growth,BB721 const-QS lum,BB721 growth,JMH597 AI-2 mod
CS(=O)(=O)c1ccc(Cl)c(NC(=O)c2cccc(-n3cnnn3)c2)c1,8,-2,13,-1,0,i,nt,nt,nt,nt
O=[N+]([O-])c1cccc(-c2cn(-c3ccccc3)c(=S)[nH]2)c1,3,-1,9,-1,-4,i,nt,nt,nt,nt
CC(C)(C)c1ccc(OCC(=O)N2CCN(c3ncccn3)CC2)cc1,1,5,-86*,-2,-1,i,0,93*,12,95*
CN(C)S(=O)(=O)c1ccc(NC(=O)CSc2ncnc3ccccc23)cc1,1,-7,-86*,nt,nt,i,4,92*,6,94*
OCC[C@H]1C[C@H](O)[C@@H](O)[C@@]2(CCCc3ccccc3O2)O1,5,nt,nt,0,-2,nt,nt,nt,nt,nt
Cn1ncc(Cl)c1C(=O)NNC(=O)Nc1cccc2ccccc12,-1,-1,-5,0,nt,i,nt,nt,nt,nt
COc1ccc(N2CCOCC2)c(NC(=O)c2cccnc2)c1,-3,-17,6,0,4,i,nt,nt,nt,nt
CNc1oc(-c2ccccc2)nc1C#N,11,0,15,0,0,?,nt,nt,nt,nt
Cc1cc(C(=O)NNC(=O)Nc2cccc(C(F)(F)F)c2)no1,0,1,-90*,-1,-3,i,-7,98*,-14,98*
O=[N+]([O-])c1ccc(NC2CCCCC2)nc1,5,nt,nt,nt,nt,nt,nt,nt,nt,nt
O=C(Nc1ccc(Oc2ccc(Br)cc2)cc1)C1=CC=CN2CCS(=O)(=O)N=C12,4,nt,nt,2,2,nt,nt,nt,nt,nt
O=C(CO/N=C/c1ccc2c(c1)OCO2)Nc1cccc(Br)c1,13,1,-89*,-1,-3,i,13,98*,29,98*
Cc1ccc(CSc2nnc(-c3ccco3)o2)cc1,2,-3,-82*,-1,5,i,35,96*,6,98*
